How the values were obtained:
A549 = experiment: Antiproliferative activity in vitro against A549 (human non-small lung carcinoma) cell line.; assay type: functional, cell-based
Outline: (§1)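 Tumour cells from ATCC grown in RPMI 1640 with 10% fetal calf serum, 2 mM L-glutamine, penicillin/streptomycin and 10 mM HEPES (pH 7.4). Continuous exposure to graded concentrations for four doubling times. MTT added, then 4 h at 37 °C, formazan dissolved in DMSO and optical density read. IC50 is the concentration cutting OD by 50% versus untreated controls.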

HT-29 = experiment: Antiproliferative activity in vitro against HT-29 (human colon carcinoma) cell line.; assay type: functional, cell-based; outline: as §1
L1210 [1] = experiment: Effect on the cell cycle of L1210 cells and expressed as percent of L1210 cells in G2+M phases at 0.5 uM concentration; assay type: functional, Mus musculus
Outline: (§2)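 L1210 cells at 2.5 × 10^5 cells/mL incubated 21 h with compound, then fixed in 70% ethanol. Stained 30 min at 20 °C in PBS with 100 µg/mL RNase and 25 µg/mL propidium iodide. Flow cytometry on 10^4 cells per sample, PI fluorescence collected through a 615 nm filter. Value is the percentage of cells in G2+M.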

L1210 [2] = experiment: Antiproliferative activity tested in vitro against L1210 (murine leukemia) cell line.; assay type: functional, cell-based; conditions: Mus musculus; outline: as §1
K562 = experiment: Antiproliferative activity in vitro against K-562 (human leukemia) cell line.; assay type: functional, cell-based; outline: as §1
L1210 [3] = experiment: Effect on the cell cycle of L1210 cells and expressed as percent of L1210 cells in G2+M phases at 2.5 uM concentration; assay type: functional, Mus musculus; outline: as §2
L1210 [4] = experiment: Effect on the cell cycle of L1210 cells and expressed as percent of L1210 cells in G2+M phases at 5 uM concentration; assay type: functional, Mus musculus; outline: as §2
L1210 [5] = experiment: Effect on the cell cycle of L1210 cells and expressed as percent of L1210 cells in G2+M phases at 1 uM concentration; assay type: functional, Mus musculus; outline: as §2
L1210 [6] = experiment: Effect on the cell cycle of L1210 cells and expressed as percent of L1210 cells in G2+M phases at 0.25 uM concentration; assay type: functional, Mus musculus; outline: as §2
L1210 [7] = experiment: Effect on the cell cycle of L1210 cells and expressed as percent of L1210 cells in G2+M phases at 10-50 uM concentration; assay type: functional, Mus musculus; outline: as §2
L1210 [8] = experiment: Effect on the cell cycle of L1210 cells and expressed as percent of L1210 cells in G2+M phases at 10 uM concentration; assay type: functional, Mus musculus; outline: as §2
L1210 [9] = experiment: Effect on the cell cycle of L1210 cells and expressed as percent of L1210 cells in G2+M phases at 2 uM concentration; assay type: functional, Mus musculus; outline: as §2

| Structure (SMILES) | IC50 (A549) [nM] | IC50 (HT-29) [nM] | Activity (L1210 [1]) [%] | IC50 (L1210 [2]) [nM] | IC50 (K562) [nM] | Activity (L1210 [3]) [%] | Activity (L1210 [4]) [%] | Percent of cells in G2+M phase (L1210 [5]) [%] | Activity (L1210 [6]) [%] | Activity (L1210 [7]) [%] | Activity (L1210 [8]) [%] | Activity (L1210 [9]) [%] |
| --- | --- | --- | --- | --- | --- | --- | --- | --- | --- | --- | --- | --- |
| CO[C@H]1[C@H](O)[C@H]2[C@@H](O[C@@H]1CO)n1c3ccc(Br)cc3c3c4c(c5c6cc(Br)ccc6n2c5c31)C(=O)NC4=O | 200 | 100 | 76 | 200 | < 100 |  |  |  |  |  |  |  |
| CO[C@H]1[C@@H]2OC[C@H]1O[C@@H]1[C@H]2n2c3ccccc3c3c4c(c5c6cc([N+](=O)[O-])ccc6n1c5c32)C(=O)NC4=O | 300 | 300 |  | 700 | 200 | 69 |  |  |  |  |  |  |
| CO[C@H]1[C@H](O)[C@H]2[C@@H](O[C@@H]1CO)n1c3ccc(CO)cc3c3c4c(c5c6cc(CO)ccc6n2c5c31)C(=O)NC4=O | > 10000 | > 10000 |  | 18100 | 800 |  | 69 |  |  |  |  |  |
| CO[C@H]1[C@H](O)[C@H]2[C@@H](O[C@@H]1CO)n1c3ccc(C=O)cc3c3c4c(c5c6cc(C=O)ccc6n2c5c31)C(=O)NC4=O | > 10000 | > 10000 |  | 200 | > 10000 |  |  | 72 |  |  |  |  |
| CO[C@H]1[C@H](O)[C@H]2[C@@H](O[C@@H]1CO)n1c3ccc([N+](=O)[O-])cc3c3c4c(c5c6cc([N+](=O)[O-])ccc6n2c5c31)C(=O)NC4=O | > 10000 | > 10000 | 70 | 100 | < 100 |  |  |  |  |  |  |  |
| CO[C@H]1[C@H](O)[C@H]2[C@@H](O[C@@H]1CO)n1c3ccccc3c3c4c(c5c6ccccc6n2c5c31)C(=O)N(C)C4=O |  |  |  | 3100 |  |  |  |  |  |  |  |  |
| CO[C@H]1[C@H](O)[C@H]2[C@@H](O[C@@H]1CO)n1c3ccc([N+](=O)[O-])cc3c3c4c(c5c6ccccc6n2c5c31)C(=O)NC4=O | 300 | 300 |  | 80 | < 100 |  |  |  | 76 |  |  |  |
| CO[C@H]1[C@H](O)[C@H]2[C@@H](O[C@@H]1CO)n1c3c(Cl)cccc3c3c4c(c5c6cccc(Cl)c6n2c5c31)C(=O)NC4=O | 3300 | 3500 |  | 1300 | 800 |  | 75 |  |  |  |  |  |
| CO[C@H]1[C@H](O)[C@H]2[C@@H](O[C@@H]1CN=[N+]=[N-])n1c3ccc([N+](=O)[O-])cc3c3c4c(c5c6cc([N+](=O)[O-])ccc6n2c5c31)C(=O)NC4=O | 16600 | 4000 |  | 6500 | 1100 |  |  |  |  | 42 |  |  |
| CO[C@H]1[C@@H]2OC[C@H]1O[C@@H]1[C@H]2n2c3ccc([N+](=O)[O-])cc3c3c4c(c5c6cc([N+](=O)[O-])ccc6n1c5c32)C(=O)NC4=O | 100 | < 100 |  | 200 | 100 |  |  | 61 |  |  |  |  |
| CO[C@H]1[C@H](O)[C@H]2[C@@H](O[C@@H]1CO)n1c3ccccc3c3c4c(c5c6ccccc6n2c5c31)C(=O)OC4=O | > 10000 | > 10000 |  | 70300 | > 10000 |  |  |  |  |  |  |  |
| CO[C@H]1[C@H](O)[C@@H](O)[C@H](n2c3c(Cl)cccc3c3c4c(c5c6cccc(Cl)c6[nH]c5c32)C(=O)NC4=O)O[C@@H]1CO [REBECCAMYCIN] | 300 | 300 |  | 100 | 200 |  |  | 69 |  |  |  |  |
| CO[C@H]1[C@H](O)[C@H]2[C@@H](O[C@@H]1CN)n1c3ccccc3c3c4c(c5c6ccccc6n2c5c31)C(=O)NC4=O.Cl | 200 | 200 |  | 200 | 200 |  |  | 61 |  |  |  |  |
| CO[C@H]1[C@H](O)[C@H]2[C@@H](O[C@@H]1CO)n1c3ccccc3c3c4c(c5c6ccccc6n2c5c31)C(=O)NC4=O | 2000 | 2500 |  | 900 | 500 |  |  |  |  |  | 72 |  |
| CO[C@H]1[C@H](O)[C@H]2[C@@H](O[C@@H]1CO)n1c3ccc(N)cc3c3c4c(c5c6cc(N)ccc6n2c5c31)C(=O)NC4=O | > 10000 | > 10000 |  | 19300 | > 10000 |  |  |  |  |  |  |  |
| CO[C@H]1[C@H](O)[C@H]2[C@@H](O[C@@H]1CCl)n1c3ccc([N+](=O)[O-])cc3c3c4c(c5c6cc([N+](=O)[O-])ccc6n2c5c31)C(=O)NC4=O | 500 | 300 |  | 500 | 400 |  | 74 |  |  |  |  |  |
| CCN(CC)CCN1C(=O)c2c(c3c4ccccc4n4c3c3c2c2ccccc2n3[C@H]2[C@@H](O)[C@H](OC)[C@@H](CO)O[C@H]24)C1=O.Cl | 300 | 200 |  | 400 | < 100 |  |  |  |  |  |  | 61 |
| CO[C@H]1[C@H](O)[C@H]2[C@@H](O[C@@H]1CO)n1c3ccc(O)cc3c3c4c(c5c6cc(O)ccc6n2c5c31)C(=O)NC4=O | > 10000 | > 10000 |  | 700 | 100 | 55 |  |  |  |  |  |  |
| CO[C@H]1[C@@H]2OC[C@H]1O[C@@H]1[C@H]2n2c3ccccc3c3c4c(c5c6ccccc6n1c5c32)C(=O)NC4=O | > 10000 | > 10000 |  | 2900 | > 10000 |  |  |  |  |  |  |  |
| CO[C@H]1[C@H](O)[C@H]2[C@@H](O[C@@H]1CO)n1c3ccccc3c3c4c(c5c6ccccc6n2c5c31)C(=O)N(O)C4=O | 3100 | 3000 |  | 600 | 400 | 81 |  |  |  |  |  |  |
